Reference: article PMC6543826 (Bioorganic chemistry, 2018)
Read-outs that look alike come from different tables or passages of the source.

Assays:
CCRF-CEM = assay: cells; format: cell-based; conditions: 10^−5 M, 48 h
UO-31 = assay: cells; format: cell-based; conditions: UO-31, 10^−5 M, 48 h
p38MAPKα = p38MAPKα (Homo sapiens, UniProt Q16539); assay: in vitro kinase assay, GST-ATF2; format: biochemical
OVCAR-5 = assay: cells; format: cell-based; conditions: OVCAR-5, 10^−5 M, 48 h
NCI-H322M = assay: cells; format: cell-based; conditions: 10^−5 M, 48 h
BT-549 = assay: cells; format: cell-based; conditions: BT-549, 10^−5 M, 48 h
SK-MEL-2 = assay: cells; format: cell-based; conditions: SK-MEL-2, 10^−5 M, 48 h
IGROV1 = assay: cells; format: cell-based; conditions: IGROV1, 10^−5 M, 48 h
M14 = assay: cells; format: cell-based; conditions: M14, 10^−5 M, 48 h
HT29 = assay: cells; format: cell-based; conditions: HT29, 10^−5 M, 48 h
MDA-MB-435 = assay: cells; format: cell-based; conditions: MDA-MB-435, 10^−5 M, 48 h
SF-539 = assay: cells; format: cell-based; conditions: SF-539, 10^−5 M, 48 h
UACC-62 = assay: cells; format: cell-based; conditions: UACC-62, 10^−5 M, 48 h
PC-3 = assay: cells; format: cell-based; conditions: PC-3, 10^−5 M, 48 h
OVCAR-3 = assay: cells; format: cell-based; conditions: OVCAR-3, 10^−5 M, 48 h
LOX IMVI = assay: cells; format: cell-based; conditions: 10^−5 M, 48 h
NCI-H522 = assay: cells; format: cell-based; conditions: NCI-H522, 10^−5 M, 48 h
SNB-19 = assay: cells; format: cell-based; conditions: SNB-19, 10^−5 M, 48 h
ACHN = assay: cells; format: cell-based; conditions: 10^−5 M, 48 h
U251 = assay: cells; format: cell-based; conditions: U251, 10^−5 M, 48 h
HL-60 (TB) = assay: cells; format: cell-based; conditions: HL-60(TB), 10^−5 M, 48 h
EKVX = assay: NCI-60 SRB screen, Non-small cell lung cancer; format: cell-based, human; conditions: 10^−5 M, 48 h
SNB-75 = assay: cells; format: cell-based; conditions: SNB-75, 10^−5 M, 48 h
A498 = assay: NCI-60 SRB screen, Renal cancer; format: cell-based, human; conditions: A498, 10^−5 M, 48 h
NCI-H226 = assay: cells; format: cell-based; conditions: NCI-H226, 10^−5 M, 48 h
[1] = tested on: caspase 3/7 in A375 cells; assay: IncuCyte Caspase 3/7 apoptosis assay; format: cell-based, human; conditions: doses of 3.7 and 33.3 μM, after 48 and 72 h
Outline: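 2000 A375 cells per well adhered for 24 h, then received test compound doses plus a constant concentration of IncuCyte Caspase-3/7 reagent. Cells were imaged on IncuCyte ZOOM (10× objective) at set time points, and stained cells were counted. Apoptotic cell number was normalized to percentage area confluence at the final time point.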

[2] = tested on: BRAF-mutant A375 melanoma cells; assay: A375 cell viability, MTS assay; format: cell-based; conditions: Homo sapiens, A-375, 72 h, read-out: A375 Cell Viability IC50
Outline: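 A375 cells were kept in RPMI with 10% heat-inactivated FBS, Glutamax and penicillin/streptomycin at 37 °C in 5% CO2. 2000 cells per well were treated with a range of test compound doses for 72 h. Viability was read by MTS assay. Run in triplicate.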

A375 cells [3] = assay: IncuCyte real time proliferation assay; format: cell-based, human; conditions: imaged every 1 h for 90 h
Outline: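 Real-time growth: 2000 A375 cells per well adhered for 24 h, then were treated with a range of test compound doses. Phase images were taken on IncuCyte ZOOM (10× objective) every 1 h for 90 h in total. Growth confluence was estimated from the images and plotted.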

[4] = tested on: cleaved PARP in A375 cells; assay: PARP cleavage western blot; format: cell-based, human; conditions: 12 h exposure
Outline: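 A375 cells (1,000,000 per well) were seeded 24 h, then exposed to several test compound doses for 12 h before lysis in buffer with protease/phosphatase inhibitors. Protein was measured by Bradford. 60 μg lysate was run on 10% SDS-PAGE and blotted to PVDF. Blots were probed for PARP and cleaved PARP, with vinculin as loading control. Done twice.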

A375 cells [5] = assay: anchorage dependent colony formation assay; format: cell-based, human; conditions: A375, 10–14 days
Outline: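 1000 A375 cells per 60 mm plate adhered for 24 h, then were treated with various test compound doses for 10–14 days. Plates were PBS-washed and fixed in 4% paraformaldehyde (15 min, room temperature). They were stained with 0.2% crystal violet in 20% methanol for 10 min, water-washed and imaged under microscope.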

p38MAPKα, sequence (Q16539 whole entry): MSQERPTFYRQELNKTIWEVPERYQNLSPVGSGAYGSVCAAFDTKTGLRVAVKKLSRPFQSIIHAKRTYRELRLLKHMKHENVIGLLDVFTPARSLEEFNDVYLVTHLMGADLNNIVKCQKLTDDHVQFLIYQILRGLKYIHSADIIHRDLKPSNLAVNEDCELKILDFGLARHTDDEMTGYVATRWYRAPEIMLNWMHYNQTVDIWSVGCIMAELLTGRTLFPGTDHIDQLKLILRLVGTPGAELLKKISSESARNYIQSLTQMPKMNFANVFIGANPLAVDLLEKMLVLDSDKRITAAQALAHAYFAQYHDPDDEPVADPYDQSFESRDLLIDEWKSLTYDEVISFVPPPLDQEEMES

| SMILES | Growth percent (G%) (CCRF-CEM) | Growth percent (G%) (UO-31) | ability to inhibit p38MAPKα (in words) (p38MAPKα) | Growth percent (G%) (OVCAR-5) | Growth percent (G%) (NCI-H322M) | Growth percent (G%) (BT-549) | Growth percent (G%) (SK-MEL-2) | Growth percent (G%) (IGROV1) | Growth percent (G%) (M14) | Growth percent (G%) (HT29) | Growth percent (G%) (MDA-MB-435) | Growth percent (G%) (SF-539) | Growth percent (G%) (UACC-62) | Growth percent (G%) (PC-3) | Growth percent (G%) (OVCAR-3) | Growth percent (G%) (LOX IMVI) | Growth percent (G%) (NCI-H522) | Growth percent (G%) (SNB-19) | Growth percent (G%) (ACHN) | Growth percent (G%) (U251) | further results |
| --- | --- | --- | --- | --- | --- | --- | --- | --- | --- | --- | --- | --- | --- | --- | --- | --- | --- | --- | --- | --- | --- |
| O=C1c2ccccc2C(=O)c2c1oc1c2c(=O)[nH]c2ccccc21 [3a, Naphtho[2′,3′:4,5]furo[3,2-c]quinoline-6,7,12(5H)-trione] | 20.72% | 60.44% | did not show any ability to inhibit | 102.37% | 89.28% | 73.94% | 76.92% | 55.11% | 73.38% | 102.52% | 83.72% | 90.30% | 88.73% | 65.49% | −14.81% | 56.12% | 54.81% | 103.72% | 65.70% | 79.04% | IC50 (p38MAPKα; p38MAPKα IC50, 10 μM GST-ATF2): > 200 µM; Growth percent (G%) (HL-60 (TB)): 2.26%; Growth percent (G%) (EKVX): 27.35%; Growth percent (G%) (SNB-75): 112.98%; Growth percent (G%) (A498): 103.58%; Growth percent (G%) (NCI-H226): 78.47% |
| Cn1c(=O)c2c(=O)c3c4c(oc3oc2c2ccccc21)C(=O)c1ccccc1C4=O [5a, 5-Methyl-5H-naphthalen[2″,3″:4′,5′]furo[3′,2′:4′,5,6]pyrano [3,2-c]quinoline-6,7,8,13-tetraone] | 92.93% | 137.02% | did not show any ability to inhibit | 102.02% | 91.04% | 104.21% | 86.85% | 65.92% | 98.25% | 96.96% | 105.3% | 93.83% | 93.45% | 79.23% | 98.93% | 95.89% | 78.37% | 110.38% | 85.7% | 104.35% | IC50 (p38MAPKα; read-out: p38MAPKα IC50, 10 μM GST-ATF2): > 200 µM; Growth percent (G%) (HL-60 (TB)): 104.29%; Growth percent (G%) (SNB-75): 101.36%; Growth percent (G%) (NCI-H226): 88.55% |
| O=C1C(Cl)=C(c2c(O)c3c(=O)n(-c4ccccc4)c4ccccc4c3oc2=O)C(=O)c2ccccc21 [compound 6, 3-(3-Chloro-1,4-dioxo-1,4-dihydronaphthalen-2-yl)-4-hydroxy-6-phenyl-2H-pyrano[3,2-c]quinoline-2,5(6H)-dione] | 17.76% | 64.18% | little tendency to inhibit | 88.70% | 63.53% | 12.26% | 23.06% | 71.85% | 44.74% | 84.18% | 87.80% | −5.45% | 13.17% | 49.16% | 2.15% | 42.99% | 19.42% | 27.87% | 28.55% | 21.15% | IC50 (p38MAPKα; p38MAPKα IC50, 10 μM GST-ATF2): 3.1 ± 0.5 µM; caspase 3/7 activity in A375 [1]: activation of caspase 3/7; IC50 [2]: 0.13 ± 0.03 µM; A375 real time proliferation (growth confluence), in words (A375 cells [3]): dose-dependent inhibition; level of cleaved PARP in A375 [4]: elevated level; concentration at which inhibition of colony forming ability starts (A375 cells [5]): 2.5 µM; Growth percent (G%) (HL-60 (TB)): 7.05%; Growth percent (G%) (SNB-75): 31.77%; Growth percent (G%) (NCI-H226): 86.30% |
